Compound activity (PubChem)
RAD52 inh: inhibitors of human RAD52 DNA annealing; P43351; recombinant RAD52 DNA annealing, FRET fluorescence; inhibition, % at 18.7 µM; 360,000 tested, 0.46% active;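 active = every replicate showing at least 50% inhibition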
AF4-AF9 inh: inhibitors of human MLL-AF4/AF9 interaction; P42568; AlphaScreen, biotin-AF4 peptide binding to FLAG-AF9; inhibition, % at 10 µM; 350,000 tested, 0.47% active;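 active = every replicate reaching a set inhibition limit, whatever the replicate mean, cut at about 25% in these data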
Target sequence (P42568 whole entry, looked up): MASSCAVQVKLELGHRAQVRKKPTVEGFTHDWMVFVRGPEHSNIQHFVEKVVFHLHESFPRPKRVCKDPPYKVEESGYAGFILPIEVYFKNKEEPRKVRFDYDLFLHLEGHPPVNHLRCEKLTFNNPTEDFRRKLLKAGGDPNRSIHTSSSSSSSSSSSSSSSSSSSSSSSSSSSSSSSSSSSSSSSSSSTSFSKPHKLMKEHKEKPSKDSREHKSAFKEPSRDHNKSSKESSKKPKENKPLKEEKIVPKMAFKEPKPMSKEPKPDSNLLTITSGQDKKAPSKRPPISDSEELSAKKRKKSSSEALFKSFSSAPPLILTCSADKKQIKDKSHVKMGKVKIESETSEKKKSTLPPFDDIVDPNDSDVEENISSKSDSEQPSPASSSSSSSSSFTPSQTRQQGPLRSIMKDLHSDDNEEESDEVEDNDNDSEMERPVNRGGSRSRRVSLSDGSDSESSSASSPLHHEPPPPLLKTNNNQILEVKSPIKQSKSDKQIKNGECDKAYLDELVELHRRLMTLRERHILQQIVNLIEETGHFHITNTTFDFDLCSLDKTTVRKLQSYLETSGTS
INS-1E GSIS act: GLuc luminescence reporter in INS-1E cells, primary screen for activators of glucose-dependent secretion of insulin; INS-1E GLuc reporter insulin secretion, 2-3 h; activation, % at 16.6 µM; 370,000 tested, 0.61% active;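 active = lowest replicate activation of at least 40%, so every replicate reaches that level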
ERAP1 inh: inhibitors of human ERAP1 aminopeptidase; inhibition, % at 10.7 µM; recombinant ERAP1, Leu-AMC fluorescence, 60 min; 340,000 tested, 0.15% active;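 active = mean replicate inhibition of at least 30%, or all replicates individually reaching that 30% level; inactive = mean below 30% and not every replicate reaching it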
S100A4 MyoIIA: S100A4-myosin IIA interaction inhibition; P26447; inhibition, % at 10.7 µM; 360,000 tested, 0.14% active; S100A4/TAMRA-MyoIIA peptide fluorescence polarization; AID 652163;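 active = mean inhibition of at least 70% across replicates, with every replicate also reaching that level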
Target sequence (P26447 whole entry, looked up): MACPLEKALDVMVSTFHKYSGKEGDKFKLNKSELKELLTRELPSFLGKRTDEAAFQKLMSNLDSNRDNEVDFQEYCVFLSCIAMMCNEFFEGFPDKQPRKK
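Test system: S100A4 monomer protein. Medium: HEPES buffer with Ca2+, pH 7.2. Reagent: fluorescent myosin IIA peptide, 5 nM. Compound dosing: single-point compound testing. Timing: 5 min between mix addition and reading. Benchmarks: DMSO neutral and TFP positive wells.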
Of the large screens only hits and unclear results are named; the others gave an inactive call; ! = repeats disagree. Hits are enriched below; roughly 1.5% of the tested compounds scored in any of these assays.

C[C@H]1CN([C@@H](C)CO)C(=O)Cc2cc(N(C)C)ccc2O[C@H]1CN(C)Cc1ccc2c(c1)OCO2	none
C[C@@H]1CN([C@@H](C)CO)C(=O)c2cc(NC(=O)Nc3ccc(C(F)(F)F)cc3)ccc2O[C@@H](C)CCCCO[C@H]1CN(C)Cc1ccncc1	none
C[C@@H]1CCCCO[C@H](CN(C)S(=O)(=O)c2ccc(F)cc2)[C@H](C)CN([C@H](C)CO)C(=O)c2cc(NC(=O)Nc3ccc(F)cc3)ccc2O1	none (no result: RAD52 inh, AF4-AF9 inh, ERAP1 inh, S100A4 MyoIIA)
COc1cccc(OC)c1OCCCCCCN1CCN(C)CC1	none
CCc1ccc(NC(=S)/N=C(\N)Nc2nc(C)c3cc(CC)ccc3n2)cc1	none
C=C(C)C(=O)Oc1ccc(N=Nc2ccc(C)cc2)ccc1=O	AF4-AF9 inh 28 (no result: INS-1E GSIS act)
CCCN1C(=O)/C(=C/c2ccc(C)s2)SC1=Nc1ccc(OC)cc1	none (no result: RAD52 inh, AF4-AF9 inh, ERAP1 inh, S100A4 MyoIIA)
O=C(c1cccs1)N(Cc1ccc(Cl)cc1)C1CCS(=O)(=O)C1 (stereo not given)	INS-1E GSIS act 48
C[C@H](CO)N1C[C@H](C)[C@H](CN(C)C(=O)Nc2cccc3ccccc23)Oc2ccc(NS(=O)(=O)c3ccc(Cl)cc3)cc2CC1=O	none
N#Cc1cccc(-c2ccc([C@@H]3[C@H]4CN(Cc5ccccc5F)CCCCN4[C@H]3CO)cc2)c1	none
C[C@H](CO)N1C[C@H](C)[C@@H](CN(C)C(=O)C2CCCCC2)OCCCC[C@H](C)Oc2ccc(NC(=O)Nc3cccc4ccccc34)cc2C1=O	none
c1ccc(-c2nc3ccccc3nc2-c2ccc(CN3CCC(c4nc5ccccc5[nH]4)CC3)cc2)cc1	none (no result: AF4-AF9 inh)
C[C@@H]1CN([C@H](C)CO)C(=O)CCCn2cc(nn2)CO[C@H]1CN(C)C(=O)Nc1ccc(N2CCN(C)CC2)cc1	RAD52 inh 62.4
O=S(=O)(c1cccs1)N1CN(C2CCCCC2)c2nc3ccccc3nc21	INS-1E GSIS act 80
C[C@H](CO)N1C[C@H](C)[C@H](CN(C)C(=O)c2ccc(F)cc2)Oc2cc(C3=CCCC3)ccc2S1(=O)=O	none (no result: RAD52 inh, AF4-AF9 inh, ERAP1 inh, S100A4 MyoIIA)
CC(=O)n1c(-c2ccccc2)c(CO)c2ccccc21	none
O=C1Nc2cnc(Cl)nc2Nc2ccccc21	INS-1E GSIS act 87
C#CCOCCOCCOCCNc1nc(N2CCN(C(=O)[C@H]([C@@H](C)CC)n3cc([C@@H](N)CO)nn3)CC2)nc(N2CCN(C(=O)[C@H](CCCCN)n3cc([C@@H](N)CO)nn3)CC2)n1	none (no result: INS-1E GSIS act)
CCNC(=O)Nc1ccc2c(c1)C(=O)N(C)[C@H]1CC[C@H](CC(=O)NCc3cccc(F)c3)O[C@H]1CO2	none (no result: RAD52 inh, AF4-AF9 inh, ERAP1 inh, S100A4 MyoIIA)
Cc1ccc(S(=O)(=O)N(C)C[C@@H]2Oc3c(cccc3N(C)C)C(=O)N([C@H](C)CO)C[C@@H]2C)cc1	none
COc1ccc([C@H]2CC(=O)C=C(c3ccc(-c4ccccc4)cc3)C2)cc1OC	none
CO[C@H]1CN(C)C(=O)c2ccc(NC(C)=O)cc2OC[C@@H](C)N(C(=O)Cc2ccccn2)C[C@H]1C	none
C=CCN=c1sc(C(=O)OC)cc(=O)n1CC=C	INS-1E GSIS act 50 (no result: RAD52 inh, AF4-AF9 inh, ERAP1 inh, S100A4 MyoIIA)
COc1ccc(-c2cnc3c(c2)C(=O)N([C@H](C)CO)C[C@@H](C)[C@@H](CN(C)C)O3)cc1	none
C[C@H](CO)N1C[C@H](C)[C@@H](CN(C)Cc2ccc3c(c2)OCO3)Oc2c(NC(=O)CCC(F)(F)F)cccc2C1=O	none (no result: RAD52 inh, AF4-AF9 inh, ERAP1 inh, S100A4 MyoIIA)
COc1ccc(NC(=O)Nc2ccc3c(c2)C(=O)N([C@H](C)CO)C[C@H](C)[C@@H](CN(C)Cc2ccc(C(F)(F)F)cc2)OCCCC[C@H](C)O3)cc1	none
O=C(CSc1cn[nH]n1)Nc1cccc(C(=O)O)c1	ERAP1 inh 32.4
O=C(c1cc(-c2ccccc2)nc2ccccc12)N1CCCC1	INS-1E GSIS act 44.4
Cc1cccc2[nH]c3c(N4CC=C(c5ccc(F)cc5)CC4)ncnc3c12	INS-1E GSIS act 41 (no result: ERAP1 inh)
Cn1c(N2CCOCC2)c(/C=N/O)c2ccccc21	none (no result: RAD52 inh, AF4-AF9 inh, ERAP1 inh, S100A4 MyoIIA)
CCCNC(=O)C1(C)CCN(C(=O)c2cccc(C(F)(F)F)c2)C1 (stereo not given)	INS-1E GSIS act 45
COc1ccc(OCC(=O)NNC(=O)Cn2c(=O)cnc3ccccc32)cc1	INS-1E GSIS act 76.0
Cc1ccc(S(=O)(=O)N2C[C@H](O)COC[C@H]3O[C@H](CC(=O)NCC4CCCCC4)CC[C@@H]32)cc1	RAD52 inh 65
Cc1cc(C)cc(NC(=O)C2CCN(S(=O)(=O)c3ccc4[nH]c(=O)ccc4c3)CC2)c1	none (no result: INS-1E GSIS act)
O=C(N/N=C\c1c(O)ccc2ccccc12)c1ccc(O)cc1	none
Cc1ccc(S(=O)(=O)Nc2ccc3c(c2)C(=O)N([C@H](C)CO)C[C@H](C)[C@@H](CN(C)CC2CCCCC2)OCCCC[C@@H](C)O3)cc1	none
Cc1cccc(S(=O)(=O)N2CCCCN3[C@H](CO)[C@H](c4ccc(C#CC(C)C)cc4)[C@H]3C2)c1	none
O=C(O)c1ccc(Cl)c(S(=O)(=O)N(Cc2ccccc2)c2ccc(Cl)cc2)c1	none
c1cn2cc(-c3ccc(CN4CCOCC4)cc3)ccc2n1	INS-1E GSIS act 55
O=S(=O)(N[C@H]1CC[C@H](CCn2cc(-c3cccc(F)c3)nn2)O[C@H]1CO)c1ccc(F)cc1	none
CC1CCCC(C)N1CCCNC(=O)c1cc2c(s1)-c1ccccc1OC2 (stereo not given)	ERAP1 inh 32
COc1ccc(C#Cc2ccc([C@H]3[C@H](CO)N4CCCCN(Cc5ccccc5F)C[C@@H]34)cc2)cc1	AF4-AF9 inh 32
O=C(C1CCC1)N1CC2(C1)[C@@H](c1ccccc1)[C@@H](CO)N2Cc1ccc(Cl)cc1	RAD52 inh 67
COc1ccc2c(c1)[C@@]1(OCCC=C[C@H]1C)C(=O)N2CC1CC1	INS-1E GSIS act 53.0 (no result: AF4-AF9 inh)
Cc1cccc(S(=O)(=O)N2CCCCN3[C@@H](CO)[C@@H](c4ccc(-c5ccccc5)cc4)[C@@H]3C2)c1	RAD52 inh 64 (no result: INS-1E GSIS act)
COc1ccc(CCN2C(=O)CN(Cc3ccccc3)CC2=O)cc1OC	none (no result: INS-1E GSIS act)
CCS(=O)(=O)NCC[C@H]1CC[C@H](NS(=O)(=O)c2cccc(F)c2)[C@H](CO)O1	none
COc1ccc(/C(C)=N/Nc2ccc(C(=O)O)cc2)cc1OC	INS-1E GSIS act 62.7 (no result: RAD52 inh, AF4-AF9 inh, ERAP1 inh, S100A4 MyoIIA)
CN(C)CC(=O)Nc1ccc2c(c1)[C@@H]1C[C@@H](CC(=O)N3CCOCC3)O[C@@H](CO)[C@@H]1O2	none (no result: RAD52 inh, AF4-AF9 inh, ERAP1 inh, S100A4 MyoIIA)
C[C@H](CO)N1C[C@H](C)[C@@H](CN(C)C(=O)Nc2ccc3c(c2)OCO3)Oc2c(NC(=O)NC3CCCCC3)cccc2C1=O	none (no result: RAD52 inh, AF4-AF9 inh, ERAP1 inh, S100A4 MyoIIA)
Cc1cc(Br)ccc1NC(=O)CN(C)C(=O)Cn1c(=O)cnc2ccccc21	ERAP1 inh 38.5
CCOC(=O)C1CCN(S(=O)(=O)c2ccc3c(c2)CC(=O)N3C)CC1	ERAP1 inh 101
NC[C@@H]1O[C@H](C23CC4CC(CC(C4)C2)C3)Cc2c1ccc(O)c2O	AF4-AF9 inh 47, ERAP1 inh 31 (no result: INS-1E GSIS act)
C[C@@H]1CN([C@@H](C)CO)C(=O)c2cccc(NC(=O)C3CC3)c2O[C@@H]1CN(C)S(C)(=O)=O	S100A4 MyoIIA 124
COC(=O)c1sc(NC(=O)/C=C/c2ccc(C)cc2)nc1C	INS-1E GSIS act 67.2 (no result: RAD52 inh, AF4-AF9 inh, ERAP1 inh, S100A4 MyoIIA)
